ABHD4 inh = inhibitors of mouse ABHD4 | hit rate 0.54% among 370,000 | purified mABHD4, FP-Rh probe fluorescence polarization | inhibition, % at 8.92 µM | Q8VD66;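 active = inhibition exceeding the mean over every tested compound plus 3 SD, cut at about 30% in these data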;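 also: 0% = plate median of compound wells and 100% = S159A mutant with DMSO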
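Test system: mABHD4 protein; Read-out basis: % inhibition; Incubation: 45 min + 60 min at 25 °C; Repeats: single replicate; Technique: fluorescence polarization with parallel and perpendicular emission, 525/598 nm; Compound: 8.92 µM, single dose; Benchmarks: full inhibition S159A mutant plus DMSO, zero as sample-well median.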
PAD4 inh = blocks human protein arginine deiminase 4 | Q9UM07 | recombinant PAD4, RCA probe fluorescence polarization | inhibition, % at 6.36 µM | hit rate 0.41% among 330,000 | AID 485272;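 active = percent inhibition above a cutoff equal to the mean of all tested compounds plus 3 SD, cut at about 15% in these data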;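 also: 0% = PAD4 with RCA probe and DMSO and 100% = probe without PAD4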
HTRA1 inh = inhibitors of human serine peptidase HTRA1; Q92743; recombinant HTRA1, FP-rhodamine activity-based probe, fluorescence polarization; inhibition, % at 5.96 µM; hit rate 0.5% among 340,000; AID 504803; in the data active = inhibition above about 36%;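 also: 0% = enzyme with DMSO and 100% = wells lacking enzyme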
TCR CD3 inh = blocks the human TCR-CD3 interaction | TAMRA-labeled TCR probe fluorescence, biochemical | inhibition, % at 9.4 µM | hit rate 0.37% among 360,000 | AID 651800; in the data active = inhibition above about 19%;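 also: recombinant mutant TCR 2C K166C tagged with TAMRA read by polarization; 0% = receptor in buffer alone and 100% = receptor with positive control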
SIAE inh = blocks human sialic acid acetylesterase; SIAE FP-Rh probe binding, fluorescence polarization; hit rate 0.69% among 370,000; Q9HAT2; inhibition, % at 9.66 µM;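 active = inhibition above a cutoff: mean of compounds within the control limits plus 3 SD of those, cut at about 17% in these data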;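 also: 0% = plate median of compound wells and 100% = probe without SIAE protein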
Target sequence (Q9HAT2 whole entry, looked up): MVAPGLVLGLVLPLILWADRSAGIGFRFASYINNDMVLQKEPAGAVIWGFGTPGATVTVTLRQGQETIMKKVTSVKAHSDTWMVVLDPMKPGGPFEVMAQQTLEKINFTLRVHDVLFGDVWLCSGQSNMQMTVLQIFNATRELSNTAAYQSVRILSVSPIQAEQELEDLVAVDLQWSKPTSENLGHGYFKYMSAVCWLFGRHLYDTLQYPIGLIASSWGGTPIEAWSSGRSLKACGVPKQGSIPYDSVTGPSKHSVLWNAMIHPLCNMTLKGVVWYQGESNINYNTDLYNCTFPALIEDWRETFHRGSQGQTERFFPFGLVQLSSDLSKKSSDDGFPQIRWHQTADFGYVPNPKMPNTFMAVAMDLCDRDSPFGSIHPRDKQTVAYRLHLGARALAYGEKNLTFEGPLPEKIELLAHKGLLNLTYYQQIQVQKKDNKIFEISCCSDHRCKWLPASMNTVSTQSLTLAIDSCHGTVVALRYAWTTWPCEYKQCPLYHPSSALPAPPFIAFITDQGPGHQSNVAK
PRMT1 FP inh = PRMT1 (human) inhibition, primary screen; Q99873; recombinant PRMT1, activity-based probe fluorescence polarization; inhibition, % at 2.79 µM; hit rate 1.3% among 370,000;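 active = inhibition above about 21% made by adding two undisclosed values, limit read from the data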
Active calls of the source: *; . = not tested or not shown; ! = a repeat was not active. An excerpt weighted towards active compounds, which were near 2.9% of everything screened.

SMILES | ABHD4 inh | PAD4 inh | HTRA1 inh | TCR CD3 inh | SIAE inh | PRMT1 FP inh
Cc1nnc(SCC2=C(C(=O)O)N3C(=O)C(NC(=O)Cc4ccccc4)C3SC2)s1 (stereo not given) | 1 | -1 | -4 | -6 | 7 | 25*
CCCCCCCCN1C(=O)[C@@H](CC(=O)N2CCOCC2)C[C@@]2(C(=O)OC)C1=C[C@H](C(C)C)O[C@@H]2C1CC1 | -12 | . | . | . | -3 | -4
CCCCOc1cccc(C2C(C(=O)c3ccc(C)o3)=C(O)C(=O)N2c2nnc(C)s2)c1 (stereo not given) | -8 | . | -11 | 2 | -7 | 23*
Cc1ccc(S(=O)(=O)N2CCCC2C(=O)N2CCc3ccccc3C2)cc1C (stereo not given) | -5 | . | . | . | 0 | 5
O=S1(=O)N[C@@H](Cc2ccccc2)COc2cccc(N3CCCC3)c21 | -4 | . | . | 1 | -2 | -1
COc1ccc(/C=N\NC(=O)Cc2cccs2)c(OC)c1OC | 2 | . | . | . | 3 | -4
COC(=O)[C@]1(Sc2ccc(C)cc2)CC(=O)N[C@@H]1c1ccco1 | 0 | . | . | -8 | 2 | 21*
CC(C)C[C@H](NC(=O)c1ccc(Cl)cc1Cl)C(=O)N1CCC[C@H]1C(=O)NCc1ccccc1 | 3 | . | . | -3 | 6 | 1
O=C(O)/C=C\C(=O)Nc1ccccc1C#Cc1ccc(Br)cc1 | -3 | -2 | -7 | 0 | -1 | 22*
CC(C)(C)NC(=O)C1N(c2cccnc2)C(=O)C2C(C(=O)Nc3ccccc3F)C3(C)C=CC21O3 (stereo not given) | -3 | -3 | 7 | 4 | 1 | 22*
CCOC(=O)[C@]12CCCCC/C=C\1N(CCc1ccc(Cl)cc1)C(=O)[C@H]2CC(=O)NCc1cccc2ccccc12 | -11 | . | . | . | -7 | -1
C=c1[nH]cc(C(C)c2c(C)n(C)c3ccccc23)/c1=C/C (stereo not given) | 6 | . | . | . | 1 | 4
CCOC(=O)C1=C(Cc2ccc(F)cc2)C(=O)c2ccccc2C1=O | -12 | -37 | 5 | -2 | -12 | 79*
COC(=O)[C@]12C[C@H](CC(=O)N3CCOCC3)C(=O)N(Cc3ccccc3)C1=C[C@H](C(C)(C)C)O[C@@H]2C | 5 | . | . | 2 | 0 | -5
O=C1NCCCC2c3cc(O)c4ccccc4c3OC12N1CCCCC1 (stereo not given) | 27 | 34* | . | 5 | 9 | 15
CCc1ccccc1NC(=O)CN(C)Cc1c(O)ccc2ccccc12 | 1 | 1 | 1 | 4 | -3 | 23*
COC(=O)c1cccc(-c2ccc(C(c3c(C)[nH][nH]c3=O)c3c(C)[nH][nH]c3=O)o2)c1 | 3 | 8 | 8 | -3 | 8 | 29*
O=C(CSC1=Nc2ccccc2C2CC=NN12)Nc1ccc(F)c(F)c1F (stereo not given) | 4 | 0 | 2 | 4 | 5 | 22*
CCC[C@H]1[C@@H](OC(=O)NCc2ccc(C(F)(F)F)cc2)CC[C@@]23CCCN2C(=O)CCC[C@@H]13 | 9 | . | . | . | 0 | 6
O=C(O)c1ccc(Cl)c2c1C1C=CCC1C(c1ccccn1)N2 (stereo not given) | . | 12 | . | . | . | .
C/C(CC(=O)Nc1ccc(Cl)c(C(F)(F)F)c1)=N\NC(=O)c1cc2ccccc2cc1O | 14 | -6 | 22 | -4 | 40* | 3
CCOC(=O)c1c(NC(=O)c2ccccc2C(=O)O)sc2c1CCCC2 | -6 | -2 | -2 | 1 | -11 | 7
CCC(c1nnc(SCC(=O)NCCc2ccc(OC)c(OC)c2)n1Cc1ccccc1)N(C)C (stereo not given) | 2 | -5 | -5 | 8 | 1 | -1
Cc1cccc(C(=O)N=c2c(C#N)cc3c(=O)n4cccc(C)c4nc3n2Cc2ccco2)c1 | 11 | 3 | -15 | 8 | -10 | 25*!
COC(=O)[C@]12C[C@H](CC(=O)NCc3ccccc3)C(=O)N(Cc3cccc4ccccc34)C1=C[C@H](COCc1ccccc1)O[C@@H]2C | -19 | . | . | . | -2 | -4
CCCC[C@H]1C2CC(OC(=O)Nc3ccccc3C(F)(F)F)C(C2)[C@H]2CCCCN21 (stereo not given in full) | 3 | . | . | . | -1 | 5
N[C@@H](C(=O)N[C@@H]1C(=O)N2C(C(=O)O)=C(Cl)CS[C@H]12)c1ccccc1 | 12 | 2 | -5 | 14 | 3 | 46*
COc1ccc2ccccc2c1C=NNC(=O)CN1CCN(Cc2ccccc2)CC1 | 3 | . | . | . | -4 | 4
CC1(C)CC(=O)C(CSC(=O)c2ccccc2)C(=O)C1 | -1 | . | 1 | -10 | 5 | 24*
O=C(CSC1CS(=O)(=O)c2cc([N+](=O)[O-])ccc21)NNC(=O)c1ccc(Cl)cc1 (stereo not given) | 8 | 2 | 2 | -1 | 6 | 23*
